# “Also recorded” adds a separate entry of the source.
# Legend:
# tubulin = assay: [3H]Colchicine binding assay; design: species or system bovine; details: Tubulin 1 μM; [3H]colchicine and inhibitor both 5 μM
# [1] = system: HeLa cervical cancer cells; assay: Cell viability/proliferation assay, HeLa; format: cell-based, human; details: 24 h, control cells = 100%
# Method in brief: (§1)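 Cells grown at 37 °C, 5% CO2, in D-MEM with 10% fetal calf serum, 4 mM glutamine and 2 mM pyruvate; HCT116/chr3 also got 500 μg/mL G418. Seeded at 1 × 10^3 cells/well and treated 24 h later for 24 h from a 10 mM DMSO stock. Vehicle control was 1% DMSO. Tetrazolium reagent added for 4 h at 37 °C, then absorbance read at 492 nm. Quadruplicate, three repeats; results are % of control, mean ± SD.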
# [2] = system: HCT116/chr3 human colon cancer cells; assay: Cell viability/proliferation assay, HCT116/chr3; format: cell-based; details: 24 h, control cells = 100%
# Method in brief: as §1
# [3] = system: HEK, human embryonic kidney 293 cells; assay: Growth inhibition, MTT, HEK; format: cell-based; details: read-out: HEK IC50 ± SD; MTT method; incubation 48 h
# [4] = system: U937, human leukemic monocyte lymphoma cells; assay: Growth inhibition, MTT, U937; format: cell-based; details: read-out: U937 IC50 ± SD; MTT method; incubation 48 h
# [5] = system: HAOSMC: human aortic smooth muscle cells; assay: Growth inhibition of nontransformed cells, HAOSMC; format: cell-based; details: read-out: HAOSMC IC50 ± SD
# [6] = system: PtK2: potorous tridactylis kidney epithelial cells; assay: Growth inhibition of nontransformed cells, PtK2; format: cell-based, Potorus tridactylis; details: read-out: PtK2 IC50 ± SD
# [7] = system: A10, rat embryonic aortic smooth muscle cells; assay: Growth inhibition of nontransformed cells, A10; format: cell-based; details: read-out: A10 IC50 ± SD
# [8] = system: HUVEC: human umbilical vein endothelial cells; assay: Growth inhibition of nontransformed cells, HUVEC; format: cell-based; details: read-out: HUVEC IC50 ± SD
# [9] = system: M14, human melanoma cells; assay: Growth inhibition, MTT, M14; format: cell-based; details: read-out: M14 IC50 ± SD; MTT method; incubation 48 h
# [10] = system: Saccharomyces cerevisiae BY4741 wild type strain; assay: Yeast toxicity protocol; format: cell-based; details: 20 μM, growth recorded after 3 days at 28 °C; for effect on viability/growth of BY4741 strain cells: 18 h incubation; for serial dilution to which cell growth was limited: 10-fold serial cell dilution
# Method in brief: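 S. cerevisiae BY4741 (MATa his3Δ1 leu2Δ0 met15Δ0 ura3Δ0) grown at 28 °C in SD minimal medium with 2% glucose. Exponential cells (5 × 10^6/mL) exposed to 20 μM for 18 h at 28 °C, then centrifuged, washed twice with water and resuspended in SD. Serial 10-fold dilutions incubated overnight at 28 °C, spotted on YPD plates, and growth scored after 3 days at 28 °C.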
# [11] = system: MCF-7 human breast carcinoma cells; assay: Growth of MCF-7 cells; format: cell-based; details: MCF7, 48 h, read-out: MCF-7 IC50 ± SD
# HEK cells = assay: Time-lapse microscopy, HEK cell morphology and growth; format: cell-based, human; details: 48 h treatment
# M14 cells = assay: Time-lapse microscopy, M14 cell morphology and growth; format: cell-based, human; details: 48 h treatment
molecule,measurement,setting,value
"Methyl 5-Bromo-3-(3,4,5-trimethoxybenzoyl)-1H-indole-2-carboxylate [Compound 28]",inhibition colchicine binding (% ± SD),tubulin,67±4%
same,"% of cell proliferation, HeLa",[1]; 0.5 μM,41±1.1%
same,"% of cell proliferation, HeLa",[1]; 1 μM,47±0.4%
same,"% of cell proliferation, HCT116/chr3",[2]; 0.5 μM,59±0.2%
same,"% of cell proliferation, HCT116/chr3",[2]; 1 μM,66±3.5%
same,IC50,[3],131 ± 3 nM
same,IC50,[4],191 ± 7 nM
same,IC50,[5],55 ± 40 nM
same,IC50,[6],110 ± 60 nM
same,IC50,[7],280 ± 40 nM
same,IC50,[8],150 nM
"Methyl 5-Bromo-3-(3,4,5-trimethoxyphenylthio)-1H-indole-2-carboxylate [Compound 27]",inhibition colchicine binding (% ± SD),tubulin,75±3%
same,"% of cell proliferation, HeLa",[1]; 0.5 μM,53±0.1%
same,"% of cell proliferation, HeLa",[1]; 1 μM,60±0.1%
same,"% of cell proliferation, HCT116/chr3",[2]; 0.5 μM,57±0.9%
same,"% of cell proliferation, HCT116/chr3",[2]; 1 μM,62±1.9%
same,IC50,[3],189 ± 5 nM
same,IC50,[9],155 ± 9 nM
same,IC50,[4],177 ± 10 nM
same,IC50,[5],100 ± 30 nM
same,IC50,[6],280 ± 30 nM
same,IC50,[7],230 ± 100 nM
same,IC50,[8],140 ± 20 nM
"Ethyl 5-Bromo-3-(3,4,5-trimethoxybenzyl)-1H-indole-2-carboxylate [Compound 32]",inhibition colchicine binding (% ± SD),tubulin,53±4%
"Ethyl 5-Bromo-3-(3,4,5-trimethoxybenzoyl)-1H-indole-2-carboxylate [Compound 31]",inhibition colchicine binding (% ± SD),tubulin,58±2%
"(5-Bromo-1H-indol-3-yl)(3,4,5-trimethoxyphenyl)methanone [Compound 25]",inhibition colchicine binding (% ± SD),tubulin,45±5%
"COc1cc(Cn2cccc2C(=O)O)cc(OC)c1OC [Compound 54, 1-(3,4,5-Trimethoxybenzyl)-1H-pyrrole-2-carboxylic acid]",effect on viability/growth of BY4741 strain cells,[10],effectively inhibited growth; also recorded: strongly reduced the viability
same,serial dilution to which cell growth was limited,[10],first dilution
COC(=O)c1[nH]c2ccccc2c1Sc1cc(OC)c(OC)c(OC)c1 [Compound 6],IC50,[11],25 ± 1 nM
COc1cc(Sc2c[nH]c3ccc(Cl)cc23)cc(OC)c1OC [Compound 12],IC50,[11],77 ± 7 nM
"Methyl 5-Methoxy-3-(3,4,5-trimethoxybenzoyl)-1H-indole-2-carboxylate [Compound 39]",inhibition colchicine binding (% ± SD),tubulin,78±6%
same,"% of cell proliferation, HeLa",[1]; 0.5 μM,55±0.7%
same,"% of cell proliferation, HeLa",[1]; 1 μM,54±0.3%
same,"% of cell proliferation, HCT116/chr3",[2]; 0.5 μM,57±3.4%
same,"% of cell proliferation, HCT116/chr3",[2]; 1 μM,55±1.2%
same,IC50,[3],140 ± 1 nM
same,IC50,[9],100 ± 5 nM
same,IC50,[4],155 ± 10 nM
same,IC50,[5],35 ± 7 nM
same,IC50,[6],190 ± 20 nM
same,IC50,[7],95 ± 80 nM
same,IC50,[8],110 ± 60 nM
same,effect on viability/growth of BY4741 strain cells,[10],significant inhibitory effects
same,effect on HEK cell morphology,HEK cells,significant morphologic changes
same,effect on M14 cell morphology,M14 cells,significant morphologic changes
"methyl 5-methoxy-3-(3,4,5-trimethoxyphenylthio)-1H-indole-2-carboxylate [Compound 36]",effect on viability/growth of BY4741 strain cells,[10],significant inhibitory effects
"Ethyl 5-Bromo-3-(3,4,5-trimethoxyphenylthio)-1H-indole-2-carboxylate [Compound 30]",inhibition colchicine binding (% ± SD),tubulin,62±7%
"Methyl 5-Methoxy-3-(3,4,5-trimethoxybenzyl)-1H-indole-2-carboxylate [Compound 41]",inhibition colchicine binding (% ± SD),tubulin,59±1%
same,"% of cell proliferation, HeLa",[1]; 0.5 μM,52±0.7%
same,"% of cell proliferation, HeLa",[1]; 1 μM,51±0.2%
same,"% of cell proliferation, HCT116/chr3",[2]; 0.5 μM,69±6.7%
same,"% of cell proliferation, HCT116/chr3",[2]; 1 μM,69±0.3%
same,IC50,[3],181 ± 3 nM
same,IC50,[9],137 ± 5 nM
same,IC50,[4],189 ± 5 nM
same,IC50,[5],70 ± 10 nM
same,IC50,[6],190 ± 200 nM
same,IC50,[7],130 ± 100 nM
same,IC50,[8],170 ± 50 nM
same,effect on HEK cell morphology,HEK cells,significant morphologic changes
same,effect on M14 cell morphology,M14 cells,significant morphologic changes
"Methyl 5-Bromo-3-(3,4,5-trimethoxybenzyl)-1H-indole-2-carboxylate [Compound 29]",inhibition colchicine binding (% ± SD),tubulin,59±7%
same,"% of cell proliferation, HeLa",[1]; 0.5 μM,52±0.4%
same,"% of cell proliferation, HeLa",[1]; 1 μM,45±1.6%
same,"% of cell proliferation, HCT116/chr3",[2]; 0.5 μM,51±4.6%
same,"% of cell proliferation, HCT116/chr3",[2]; 1 μM,51±1.6%
same,IC50,[3],160 ± 5 nM
same,IC50,[9],120 ± 10 nM
same,IC50,[4],159 ± 10 nM
same,IC50,[5],35 ± 7 nM
same,IC50,[6],270 ± 100 nM
same,IC50,[7],230 ± 100 nM
same,IC50,[8],140 ± 20 nM
same,effect on viability/growth of BY4741 strain cells,[10],significant BY4741 inhibition
same,serial dilution to which cell growth was limited,[10],third dilution
COc1cc(Sc2c[nH]c3ccccc23)cc(OC)c1OC [Compound 3],IC50,[11],34 ± 9 nM
"(5-Methoxy-1H-indol-3-yl)-(3,4,5-trimethoxyphenyl)methanone [Compound 34]",inhibition colchicine binding (% ± SD),tubulin,32±7%
CCOC(=O)c1[nH]c2ccc(Cl)cc2c1Sc1cc(OC)c(OC)c(OC)c1 [Compound 18],IC50,[11],110 ± 2 nM
"Ethyl 5-Methoxy-3-(3,4,5-trimethoxybenzyl)-1H-indole-2-carboxylate [Compound 45]",inhibition colchicine binding (% ± SD),tubulin,42±4%
"Ethyl 5-Methoxy-3-(3,4,5-trimethoxybenzoyl)-1H-indole-2-carboxylate [Compound 43]",inhibition colchicine binding (% ± SD),tubulin,49±4%

# Reference: publication PMC2797757 (Journal of medicinal chemistry, 2009)
